# OXTR agonist – agonists of human oxytocin receptor; activation, % at 3 µM; CHO-OTR cells, Fluo-8 calcium fluorescence; normalized: DMSO 0%, oxytocin 100%; hit rate 0.32% among 320,000; AID 2435;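 active means activation above the mean of all tested compounds plus 3 SD, cutoff set per screening run, cut at about 20% in these data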;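 further: peak over basal fluorescence ratio from a 100 s FLIPR kinetic read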
# Target sequence (P30559 whole entry, looked up): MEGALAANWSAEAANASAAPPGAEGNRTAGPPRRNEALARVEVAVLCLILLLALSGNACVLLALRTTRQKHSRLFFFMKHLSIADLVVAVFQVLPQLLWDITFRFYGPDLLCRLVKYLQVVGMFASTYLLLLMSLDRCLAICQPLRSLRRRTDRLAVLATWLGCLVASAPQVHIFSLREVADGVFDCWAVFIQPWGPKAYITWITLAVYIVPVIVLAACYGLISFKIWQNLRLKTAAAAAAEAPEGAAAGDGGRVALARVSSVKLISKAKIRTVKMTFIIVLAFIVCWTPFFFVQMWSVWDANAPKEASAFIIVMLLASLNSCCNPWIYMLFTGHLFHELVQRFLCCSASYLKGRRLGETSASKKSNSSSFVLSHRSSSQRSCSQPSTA
# TAAR1 antag – human TAAR1 antagonism | AID 624466 | CHO RD-HGA16 TAAR1, Fluo-8 calcium fluorescence, antagonist | hit rate 1.5% among 360,000 | inhibition, % at 3 µM;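 active means inhibition above a per-plate cutoff, the mean inhibition of test compounds on that plate plus 3 SD, cut at about 49% in these data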;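 further: 0% = DMSO plus EC80 beta-PEA response and 100% = DMSO alone without agonist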
#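 Assay system: CHO-derived RD-HGA16 cells stably expressing human TAAR1 plus Gα16. Timing: 140 s kinetic read after compound, 140 s after agonist. Technique: kinetic Fluo-8 calcium fluorescence measurement. Measure: % inhibition of agonist calcium response.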
# V1aR counter – activates human V1a receptor in oxytocin agonist counter-screen; P37288; CHO-V1R cells, Fluo-8 calcium fluorescence, agonist mode; 0% DMSO, 100% 3 nM vasopressin; activation, % at 3 µM; hit rate 0.25% among 320,000; AID 2797;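 active means activation above the mean activation of all tested compounds plus 3 SD, per screening run, cut at about 20% in these data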;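 further: signal is peak over basal fluorescence ratio across a 100 second FLIPR read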
# TAAR1 agonist – agonists of human TAAR1; Q96RJ0; hit rate 0.99% among 360,000; activation, % at 3 µM; AID 624467; CHO RD-HGA16 TAAR1, Fluo-8 calcium fluorescence; vehicle wells 0%, saturating PEA agonist 100%;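 active means activation above the mean activation of all test compounds in the run plus 3 SD, cut at about 38% in these data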
#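 Test system: RD-HGA16 (CHO) cells co-expressing Gα16 and hTAAR1; dosing: one-point dosing at 3 µM (nominal); timing: 17-24 h seeding, 75 min 37 °C dye, 30 min RT; signal: kinetic Fluo-8 calcium fluorescence; read-out basis: % activation relative to PEA EC100 response; controls: DMSO and PEA EC100; replicates: n 1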
# OXTR potentiator – human OXTR potentiation. hit rate 0.061% among 320,000. AID 2445. CHO-OTR cells, Fluo-8 calcium fluorescence, potentiator mode; 0% = oxytocin EC15, 100% = EC100. P30559. activation, % at 3 µM;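 active means activation above that plate's cutoff, the mean activation of tested compounds plus 3 SD, cut at about 6.6% in these data, passing the limit was not always enough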;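 further: 100% uses oxytocin at 75 nM as the full agonist control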
#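 assay system = CHO-OTR cells, human receptor | schedule = compound 6 min at room temperature before oxytocin, 100 s read | detection = Fluo-8 intracellular calcium fluorescence, ex 470-495, em 515-575 nm | evaluation = normalized max/min fluorescence ratio, % activation | control set = EC15 oxytocin alone as 0%, 75 nM oxytocin (EC100) as 100%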
# Active calls of the source: *; nt = no result shown. In the library only some 2.3% were active in any assay of this set; here they are far more common.
SMILES,OXTR agonist,TAAR1 antag,V1aR counter,TAAR1 agonist,OXTR potentiator
O=C(Nc1ccccc1)N1CCC(c2ccccc2)C1 (centres undefined),-1,-7,0,8,-18
Cc1ccc(-c2nn(-c3ccccc3)cc2/C=C/C(=O)Nc2nccs2)cc1,3,46,3,40*,-6
CCCCCCN1C=CC(=C/C=C(\C#N)C(=O)OCC)C=C1,177*,60*,149*,114*,-16
CC(=O)c1cccc(NS(=O)(=O)c2ccc(N/C=C\C(=O)c3ccc(F)cc3)cc2)c1,6,70*,10,13,-20
COc1cc(NC(=O)CN2CCN(C(=O)C3CCCO3)CC2)c(OC)cc1Cl (centres undefined),1,-17,1,0,-6
Cc1[nH]c2ccccc2c1/C=N/NC(=O)c1cccc([N+](=O)[O-])c1,0,6,1,6,-4
Cc1sc2ncnc(N3CCC(C(=O)Nc4ccccc4C(C)(C)C)CC3)c2c1C,-3,26,-1,9,-12
CC1(C(=O)NCc2cccc3ccccc23)CCN1C(=O)Cc1ccc(-c2ccccc2)cc1 (centres undefined),nt,49*,nt,4,nt
CCOC(=O)c1cc(-c2ccccc2)n(CCC(=O)O)c1C,-1,2,0,9,-6
O=C(NCc1ccccn1)c1cc(-c2ccncc2)nc2ccccc12,-1,8,-1,6,-1
CCCCCC(=O)C(=O)c1ccc(O)cc1O,2,-3,1,2,-18
CCOc1ccc2oc(C(=O)Nc3ccc(N4CCOCC4)cc3)c(C)c2c1,0,50*,1,18,-5
CCOc1cccc(-c2c(C(=O)N/N=C/c3sccc3C)nnn2-c2nonc2N)c1,2,-4,1,31,-1
NS(=O)(=O)c1ccc(CCNC(=O)CCCCCn2c(=S)[nH]c3ccc(Br)cc3c2=O)cc1,0,60*,0,25,-6
Cc1[nH]c2ccccc2c1C(=O)C(=O)NC1CC1,1,-1,0,1,-1
CSCC[C@H](NC(=O)c1ccc2ccccc2c1)C(=O)N1CCC2(CC1)NCCc1[nH]cnc12,0,-16,0,0,-9
Cc1ccccc1N=C1SC(CC(=O)Nc2ccc3ccccc3c2)C(=O)N1Cc1ccccn1 (centres undefined),3,51*,4,10,-9
Cc1ccc(-c2cc(C(=O)N3CCN(c4ncccn4)CC3)c3ccccc3n2)cc1,-2,50*,-1,16,-7
Cc1ccc(/C=N/NC(=O)Cn2cnc3ccccc32)cc1,2,10,2,3,-1
CC(C)c1ccc(OCc2ccc(C(=O)N3CCN(c4ccccn4)CC3)cc2)cc1,0,57*,1,8,-9
CCCCN1CNC(=S)N(CCc2ccccc2)C1,-1,-2,0,4,9
CCN1C(=O)C(=O)c2cc(C)ccc21,-1,-5,1,8,2
COc1ccc(NC(=O)Nc2cccc3c2O[C@H](CN(C)C(=O)Nc2ccc(OC)cc2)[C@@H](C)CN([C@H](C)CO)C3=O)cc1,2,56*,1,17,-4
CCOC(=O)c1c(C)[nH]c(C)c1S(=O)(=O)NCCc1cccs1,0,-10,1,41*,-1
O=C(NCc1ccco1)C(c1ccccc1)N(C(=O)Cc1cccs1)c1ccccc1F (centres undefined),-1,58*,-1,10,-11
SMILES,OXTR agonist,TAAR1 antag,V1aR counter,TAAR1 agonist,OXTR potentiator
CCOC(=O)Cc1csc(SCC(=O)Nc2cc(Cl)ccc2Oc2ccccc2)n1,2,88*,3,17,-17
Cc1ccccc1-n1ncc2c1CC(C)(C)CC2NC(=O)CCN1Cc2ccccc2C1=O (centres undefined),-1,0,-1,5,-8
COc1cccc(NC(=O)Nc2ccncc2)c1,2,-9,1,17,5
COc1ccc(C(=O)CSC2=NS(=O)(=O)c3cc(Cl)ccc3N2)cc1,1,-23,3,5,-2
COC(=O)c1c(-c2ccc(C)cc2)csc1NC(=O)Cc1ccc(OC)c(OC)c1,nt,55*,nt,4,nt
COc1ccc(C(CNC(=O)c2ccc(-c3ccccc3Cl)o2)N2CCCC2)cc1 (centres undefined),nt,-11,nt,42*,nt
COc1ccccc1NC(=O)/C=C/c1cc([N+](=O)[O-])ccc1OC(F)F,0,-8,-1,-3,-2
CC1(C(=O)NS(=O)(=O)C2CC2)CCN(C(=O)c2cc(F)cc(F)c2)C1 (centres undefined),nt,-2,nt,0,nt
COc1ccc(-c2cc(C(=O)N(C)CCc3ccc(OC)c(OC)c3)c3ccccc3n2)cc1,nt,49*,nt,12,nt
CCOC(=O)c1ccc(N2CCN(c3ccc(F)cc3)CC2)c(NC(=O)Nc2cccc(OC)c2)c1,-1,58*,1,9,-8
CCOc1ccc2nc(N(CCCN(C)C)C(=O)c3ccc(S(=O)(=O)N4CCc5ccccc5C4)cc3)sc2c1,13,38,10,43*,-10
CC(=O)Nc1ccc(NC(=O)c2nc(-c3ccccc3)oc2C)cc1,0,2,0,5,-15
COc1cccc(NC(=O)Nc2cccn(Cc3ccccc3)c2=O)c1,5,1,4,3,-9
COc1ccc(C(=O)Oc2ccc(C(=S)N3CCOCC3)cc2)cc1,1,-7,2,4,-9
CCOC(=O)N1CCN(C(=O)c2ccc(Cn3c(=S)[nH]c4ccc(Br)cc4c3=O)cc2)CC1,-1,-48,1,-1,-1
CCCN1C(=O)/C(=C/c2ccc(N3CCOCC3)cc2)NC1=S,25*,43,31*,54*,-35
O=C(NCCS(=O)(=O)N1CCN(c2ccccc2)CC1)C1CCCC1,0,-17,2,1,4
COc1ccc(NC(=S)c2ccncc2)cc1,3,3,4,41*,-14
Fc1ccccc1NC(=S)NCCc1ccccc1,-2,6,0,56*,-11
Cn1c(CSCc2ccc(Cl)c(Cl)c2)nnc1SCC(=O)Nc1nccs1,9,62*,17,40*,-21
O=C(Nc1ccccc1)c1ccc(-c2ccccc2)s1,-1,39,0,38*,-1
O=C(CSc1nc2ccccc2c(=O)n1Cc1ccco1)c1ccc(F)cc1,-1,50*,-1,10,1
C=CCCC1CN(Cc2ccc(OC)cc2)S(=O)(=O)c2c(Oc3ccc(C)cc3)cccc2O1 (centres undefined),nt,-11,nt,0,nt

# From PubChem BioAssay
